According to ChEMBL document CHEMBL3779817, “Investigations on the 4-Quinolone-3-carboxylic Acid Motif. 7. Synthesis and Pharmacological Evaluation of 4-Quinolone-3-carboxamides and 4-Hydroxy-2-quinolone-3-carboxamides as High Affinity Cannabinoid Receptor 2 (CB2R) Ligands with Improved Aqueous Solubility” (J Med Chem, 2016):
Values after ≈ are worked out from the molar mass of the structure shown.

How the values were obtained:
[1] = organism: Homo sapiens; test: Selectivity index, ratio of Ki for recombinant human CB1 receptor to Ki for recombinant human CB2 receptor
[2] = target: Cannabinoid receptor 1 (Homo sapiens) (UniProt P21554); details: HEK293
Sequence of Cannabinoid receptor 1 (Homo sapiens) (P21554 whole entry): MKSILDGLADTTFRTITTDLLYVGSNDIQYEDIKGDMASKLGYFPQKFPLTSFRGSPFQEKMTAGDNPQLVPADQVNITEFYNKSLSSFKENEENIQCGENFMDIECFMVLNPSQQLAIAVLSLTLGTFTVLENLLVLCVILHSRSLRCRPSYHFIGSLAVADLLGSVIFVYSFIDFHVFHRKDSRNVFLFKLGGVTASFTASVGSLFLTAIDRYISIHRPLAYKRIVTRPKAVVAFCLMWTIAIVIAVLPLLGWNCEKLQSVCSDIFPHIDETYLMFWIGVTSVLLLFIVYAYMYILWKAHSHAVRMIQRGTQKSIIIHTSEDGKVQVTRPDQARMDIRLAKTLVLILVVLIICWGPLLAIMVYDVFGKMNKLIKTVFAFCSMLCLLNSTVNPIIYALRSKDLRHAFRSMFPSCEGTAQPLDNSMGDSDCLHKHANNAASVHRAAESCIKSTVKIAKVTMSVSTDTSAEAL

[3] = target: T1, Cannabinoid receptor 2 (Homo sapiens, UniProt P34972); test: Displacement of [3H]-CP-55940 from human recombinant CB2 receptor expressed in HEK293 cells after 90 mins by Competition binding assay; type: cell-based
T1 sequence (P34972 whole entry): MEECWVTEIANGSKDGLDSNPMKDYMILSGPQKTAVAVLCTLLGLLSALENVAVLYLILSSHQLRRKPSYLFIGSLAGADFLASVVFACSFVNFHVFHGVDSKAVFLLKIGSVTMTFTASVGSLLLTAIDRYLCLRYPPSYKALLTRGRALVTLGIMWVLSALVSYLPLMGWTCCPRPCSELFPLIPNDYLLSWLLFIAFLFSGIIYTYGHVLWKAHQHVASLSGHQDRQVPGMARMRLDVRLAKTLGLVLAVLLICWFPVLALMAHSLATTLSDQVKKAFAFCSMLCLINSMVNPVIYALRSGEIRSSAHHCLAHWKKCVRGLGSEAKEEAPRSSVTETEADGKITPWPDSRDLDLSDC

[4] = Cytotoxicity against mouse NIH/3T3 cells assessed as cell viability after 24 hrs by neutral red uptake test; type: cell-based; details: NIH3T3, 24 h
[5] = Kinetic solubility in DMSO solution at pH 1.0 after 2 hrs by HPLC-UV analysis; type: physicochemical; details: read-out: Kinetic_solubility
[6] = Kinetic solubility in DMSO solution at pH 7.4 after 2 hrs by HPLC-UV analysis; type: physicochemical; details: for solubility kinetic at 2 h: DMSO solution, pH 7.4, read-out: Kinetic_solubility; for log(Kinetic_solubility): pH 7.4, 2 h
[7] = target: T1, Cannabinoid receptor 2; test: Inverse agonist activity at recombinant human CB2 receptor expressed in CHO-K1 cells assessed as increase in […]-induced cAMP production by luminescence assay relative to AM630; type: functional, cell-based
Summary of the method: (§1)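 CHO-K1 cells overexpressing human CB2, 30000 per well, left overnight at 37 °C, 5% CO2, then given compound dose–response with NKH477 (3× solution of 25 μM) to stimulate adenylate cyclase. cAMP read by enzyme-fragment-complementation chemiluminescence; response normalised to NKH477 alone as 100%. Mean ± SEM of two independent experiments in triplicate.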

[8] = target: T1, Cannabinoid receptor 2; test: Inverse agonist activity at recombinant human CB2 receptor expressed in CHO-K1 cells assessed as increase in […]-induced cAMP production by luminescence assay; type: functional, cell-based; summary of the method: as §1

Structure (SMILES)	Ratio Ki [1]	Kieq [2] [nM]	Kieq [3] [nM]	IC50 [4] [µM]	solubility kinetic at 2 h [5] [µg/mL]	solubility kinetic at 2 h [6] [µg/mL]	log(Kinetic_solubility) [6]	Efficacy [7] [%]	EC50 [8] [µM]	IC50 [3] [µM]
COCCOCn1cc(C(=O)NC23CC4CC(CC(C4)C2)C3)c(=O)c2ccc(F)cc21	> 177	> 10000	56							
CCCCCn1cc(C(=O)NC23CC4CC(CC(C4)C2)C3)c(=O)c2cc(C(C)C)ccc21				14	0.21 (≈ 0.483 µM)	1 (≈ 2.3 µM)	-5.64			
COc1ccc(CNC(=O)c2c(O)c3cc(-c4cccs4)ccc3n(CCCCO)c2=O)cc1	> 4	> 10000	2240							
CC(C)c1cc2c(=O)c(C(=O)NC34CC5CC(CC(C5)C3)C4)cn(CCN(C)C)c2cc1F	63	717	11.4		35.5 (≈ 78.3 µM)	12.1 (≈ 26.7 µM)	-4.57			
CCCCCn1cc(C(=O)NC23CC4CC(CC(C4)C2)C3)c(=O)c2ccccc21	9	42.1	4.7							
O=C(NC12CC3CC(CC(C3)C1)C2)c1cn(CCN2CCS(=O)(=O)CC2)c2cc(F)ccc2c1=O	8	1900	246							
CC(C)c1ccc2c(c1)c(=O)c(C(=O)NC13CC4CC(CC(C4)C1)C3)cn2CCN(C)C	> 68	> 10000	146	5	31.5 (≈ 72.3 µM)	4.5 (≈ 10.3 µM)	-4.99			
Cc1ccc(Cn2nc(C(=O)N[C@@H]3C(C)(C)[C@@H]4CC[C@@]3(C)C4)cc2-c2ccc(Cl)c(C)c2)cc1		> 2820								
CCCCCn1c(=O)c(C(=O)NC23CC4CC(CC(C4)C2)C3)c(O)c2ccccc21				74	0.23 (≈ 0.563 µM)	1.4 (≈ 3.43 µM)	-5.47	< 50	0.0024	0.002
CCCCCn1cc(C(=O)NC23CC4CC(CC(C4)C2)C3)c(=O)c2cc(C(C)C)c(F)cc21				9						
CCCCCn1cc(C(=O)NC23CC4CC(CC(C4)C2)C3)c(=O)c2cc(-c3ccccc3)ccc21	> 2660	> 10000	3.8							
CC(C)c1ccc2c(c1)c(=O)c(C(=O)NC13CC4CC(CC(C4)C1)C3)cn2CCN1CCS(=O)(=O)CC1	> 5	> 10000	1930							
CCCCCn1cc(C(=O)NC23CC4CC(CC(C4)C2)C3)c(=O)c2ccc(F)cc21	38	30.5	0.8	74	0.05 (≈ 0.122 µM)	0.014 (≈ 0.0341 µM)	-7.47			
CCCCCn1c2c(c(O)c(C(=O)NC34CC5CC(CC(C5)C3)C4)c1=O)CCCC2				15	0.1 (≈ 0.242 µM)	1.3 (≈ 3.15 µM)	-5.5			
O=C(NCC1CCCCC1)c1c(O)c2ccccc2n(CCCCO)c1=O	20	829	41.3							
CCCCCn1c(=O)c(C(=O)NC23CC4CC(CC(C4)C2)C3)cc2cc(C(C)C)ccc21				92						
CCCCCn1c(=O)c(C(=O)NCc2ccc(OC)cc2)c(O)c2cc(-c3cccs3)ccc21	8	159	19.7							
CCCCCn1c(=O)c(C(=O)NC23CC4CC(CC(C4)C2)C3)c(O)c2cc(C(C)C)ccc21	2350	1240	0.53	13	0.02 (≈ 0.0444 µM)	1.9 (≈ 4.22 µM)	-5.38	< 50	0.0026	0.0037
COCCOCn1cc(C(=O)NC23CC4CC(CC(C4)C2)C3)c(=O)c2cc(C(C)C)ccc21	> 20	> 10000	480							
CCCCCn1cc(C(=O)NC23CC4CC(CC(C4)C2)C3)c(=O)c2ccc(Sc3ccccc3)cc21	3.3	5.3	1.6							
CN(C)CCn1cc(C(=O)NC23CC4CC(CC(C4)C2)C3)c(=O)c2ccc(F)cc21	8	501	60	15	170 (≈ 414 µM)	5.6 (≈ 13.6 µM)	-4.87			
CCCCCn1c(=O)c(C(=O)NC23CC4CC(CC(C4)C2)C3)c(O)c2ccc(F)cc21	1380	1280	0.93	19	0.17 (≈ 0.399 µM)	1.5 (≈ 3.52 µM)	-5.45	< 50	0.0179	0.0035
O=C(NCc1ccc(F)cc1)c1c(O)c2cc(-c3ccco3)ccc2n(CCCCO)c1=O	6	1580	253							
CCCCCn1c(=O)c(C(=O)NC23CC4CC(CC(C4)C2)C3)c(O)c2cc(C(C)C)c(F)cc21	> 150	> 10000	66.4	13						
